From ChEMBL document CHEMBL5674889, “Enhanced JunD/RSK3 signalling due to loss of BRD4/FOXD3/miR-548d-3p axis determines BET inhibition resistance” (2020)
Calls of active or inactive are those of the source.

Assays:
Format in all cases: functional, cell-based
MDA-MB-231 [1] = assay: Effect on JUND dependent RPS6KA2 transcription in human JUND-knockdown MDA-MB-231 cells assessed reduction in transcription level at 1 uM by ChIP-RT-PCR analysis
Summary of the method: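 ChIP-qPCR used ~1 × 10^6 cross-linked JUND-knockdown or control cells treated with DMSO or 1 μM for 6 h. Immunoprecipitated DNA was quantified by real-time PCR with primers specific to the RPS6KA2 enhancer. Non-specific primers downstream of the gene 3′ end served as control.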

MDA-MB-231 [2] = assay: Effect on human BRD4-knockdown MDA-MB-231 assessed as decreased luciferase activity at 1 uM for 6 hrs by Luciferase reporter assay
MDA-MB-231 [3] = assay: Antiproliferative activity in human MDA-MB-231 cells assessed as cell growth in the presence of osimertinib at 1 uM by CellTiter-Glo luminescent cell viability assay
Summary of the method: (§1)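 BLBC cells seeded at 3000/well, adhered overnight, then exposed to JQ1 (1 μM) with or without an EGFR inhibitor (1 μM) for 48 h; control and RPS6KA2-shRNA clones tested. Viability by CellTiter-Glo luminescence, background-subtracted and normalized to DMSO-treated control; triplicates, mean ± SD, one-way ANOVA against JQ1 alone.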

BT-549 [4] = assay: Effect on human BRD4-knockdown BT-549 cells assessed as miR-548d-3p expression at 1 uM by real-time PCR analysis
MDA-MB-231 [5] = assay: Antiproliferative activity in human JUND-knockdown MDA-MB-231 cells assessed as stronger tumor sphere formation at 1 uM by tumor sphere assay
BT-549 [6] = assay: Cytotoxicity in human RSK3-overexpressing BT-549 cells assessed as cell viability at 1 uM for 48 hrs by CellTiter-Glo luminescent cell viability assay
Summary of the method: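 CellTiter-Glo viability: stable overexpressing or shRNA clones (puromycin 1.0 μg/ml selection) seeded 3000 cells/well, adhered overnight, then exposed to 1 μM for 48 h. Luminescence is background-subtracted and normalised to DMSO-treated control. Triplicates, mean ± SD, one-way ANOVA. MDA-MB-231 cells are kept in DMEM and BT549 in RPMI-1640, each with 10% FBS.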

MDA-MB-231 [7] = assay: Antiproliferative activity in human MDA-MB-231 cells assessed as cell growth in the presence of miR-548d-3p inhibitor at 1 uM by CCK-8 assay
Summary of the method: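 BLBC cells transfected with miR-548d-3p mimic or inhibitor, with or without JQ1; growth read by CCK-8 assay relative to DMSO-treated control, seeded at 3000/well. Triplicates, mean ± SD, one-way ANOVA.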

MDA-MB-231 [8] = assay: Antiproliferative activity in human MDA-MB-231 cells assessed as cell growth in the presence of lapatinib at 1 uM by CellTiter-Glo luminescent cell viability assay; summary of the method: as §1
BT-549 [9] = assay: Induction of apoptosis in human RPS6KA2-knockdown BT-549 cells at 1 uM by FACS assay
Summary of the method: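 Stable clones (vector, RSK3-overexpressing or RPS6KA2-knockdown) treated ± JQ1 1 μM. Cells washed twice in PBS, resuspended at 1 × 10^6 cells/ml in binding buffer, stained with Annexin V-FITC and propidium iodide for 10 min at room temperature in the dark, then read by flow cytometry. Three independent experiments; one-way ANOVA.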

Measured: Activity

Cc1sc2c(c1C)C(c1ccc(Cl)cc1)=N[C@@H](CC(=O)OC(C)(C)C)c1nnc(C)n1-2
active: all assays above
